From ChEMBL document CHEMBL4229391, “Divergent synthesis of thapsigargin analogs” (Bioorg Med Chem Lett, 2018)

Key:
Format in all cases: cell-based
HeLa [1] = experiment: Inhibition of SERCA in human HeLa cells assessed as increase in cytosolic calcium level at 3.81 x 10^-11M measured over 300 secs by Fluo-4 NW dye based FLIPR analysis relative to control
Method in brief: (§1)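 HeLa cells were seeded at 25,000/well in MEM + 10% FBS and grown overnight at 37°C, 5% CO2. They were loaded with Fluo-4 NW (30 min at 37°C, then 30 min at RT). Compound was added in HBSS/20 mM HEPES, one point of a 10-point in-assay range (10 uM – 38 pM). Fluorescence (ex 470-495, em 515-575 nm) was read for 300 s. Peak signal was normalized to thapsigargin (=100%) and buffer (0.2% DMSO) controls.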

HeLa [2] = experiment: Inhibition of SERCA in human HeLa cells assessed as increase in cytosolic calcium level at 1.00 x 10^-5M measured over 300 secs by Fluo-4 NW dye based FLIPR analysis relative to control; method in brief: as §1
HeLa [3] = experiment: Inhibition of SERCA in human HeLa cells assessed as increase in cytosolic calcium level at 6.25 x 10^-7M measured over 300 secs by Fluo-4 NW dye based FLIPR analysis relative to control; method in brief: as §1
[4] = Inhibition of SERCA in human HeLa cells assessed as increase in cytosolic calcium level measured over 300 secs by Fluo-4 NW dye based FLIPR analysis
Method in brief: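 Fluo-4 NW-loaded HeLa cells (25,000/well, overnight culture in MEM/10% FBS) received 10-point titrations (10 uM – 38 pM in-assay) in HBSS/20 mM HEPES. Fluorescence was recorded for 300 s. Peak signals, normalized to thapsigargin and 0.2% DMSO buffer controls, were fitted to a log agonist-response model. The midpoint concentration is reported as IC50. Values are mean ± SD of three independent determinations, each run in duplicate.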

HeLa [5] = experiment: Inhibition of SERCA in human HeLa cells assessed as increase in cytosolic calcium level at 2.50 x 10^-6M measured over 300 secs by Fluo-4 NW dye based FLIPR analysis relative to control; method in brief: as §1
HeLa [6] = experiment: Inhibition of SERCA in human HeLa cells assessed as increase in cytosolic calcium level at 1.53 x 10^-10M measured over 300 secs by Fluo-4 NW dye based FLIPR analysis relative to control
Method in brief: (§2)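 HeLa cells seeded at 25,000/well in MEM + 10% FBS and kept overnight at 37°C, 5% CO2. They were loaded with FLUO-4 NW (30 min 37°C, then 30 min RT) in HBSS/20 mM HEPES. Compounds were added from DMSO in a 10-point titration (in-assay 10 uM–38 pM). Fluorescence (ex 470-495, em 515-575 nm) was read 300 s. Signal maxima were normalized to thapsigargin (100%) and buffer/0.2% DMSO controls. Three independent runs in duplicate.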

HeLa [7] = experiment: Inhibition of SERCA in human HeLa cells assessed as increase in cytosolic calcium level at 3.91 x 10^-8M measured over 300 secs by Fluo-4 NW dye based FLIPR analysis relative to control; method in brief: as §1
HeLa [8] = experiment: Inhibition of SERCA in human HeLa cells assessed as increase in cytosolic calcium level at 1.56 x 10^-7M measured over 300 secs by Fluo-4 NW dye based FLIPR analysis relative to control; method in brief: as §1
HeLa [9] = experiment: Inhibition of SERCA in human HeLa cells assessed as increase in cytosolic calcium level at 9.77 x 10^-9M measured over 300 secs by Fluo-4 NW dye based FLIPR analysis relative to control; method in brief: as §2
HeLa [10] = experiment: Inhibition of SERCA in human HeLa cells assessed as increase in cytosolic calcium level at 6.10 x 10^-10M measured over 300 secs by Fluo-4 NW dye based FLIPR analysis relative to control; method in brief: as §2
HeLa [11] = experiment: Inhibition of SERCA in human HeLa cells assessed as increase in cytosolic calcium level at 2.44 x 10^-9M measured over 300 secs by Fluo-4 NW dye based FLIPR analysis relative to control; method in brief: as §2

Compound	IC50 [4] [nM]	inhibition (HeLa [1]) [%]	inhibition (HeLa [2]) [%]	inhibition (HeLa [3]) [%]	inhibition (HeLa [5]) [%]	inhibition (HeLa [6]) [%]	inhibition (HeLa [7]) [%]	inhibition (HeLa [8]) [%]	inhibition (HeLa [9]) [%]	inhibition (HeLa [10]) [%]	inhibition (HeLa [11]) [%]
C/C=C(/C)C(=O)O[C@H]1C(C)=C2[C@H]([C@@H]1OC(=O)CCCCC)[C@@](C)(OC(C)=O)C[C@H](OC(=O)CCC)[C@@]1(O)[C@H]2OC(=O)[C@@]1(C)O	73 to 90	-2.5 to 2	86.6 to 100	90.8 to 104	91.1 to 105	-2.1 to 3.5	5.8 to 30.7	64.9 to 94.4	-2.2 to 7.9	-4.6 to 4.1	-5.9 to 4.6
CCCCCCCC(=O)O[C@H]1[C@H]2C(=C(C)[C@@H]1OC(=O)[C@H](C)CC)[C@@H]1OC(=O)[C@@](C)(O)[C@@]1(O)[C@@H](OC(=O)CCC)C[C@]2(C)OC(C)=O	57.7 to 104	-0.7 to 2.6	87.4 to 108	91.7 to 104	88.1 to 106	-4.3 to 1.5	8.1 to 45.8	71.9 to 87.8	1 to 7.1	-0.7 to 1.9	-1.6 to 3.6
C/C=C(/C)C(=O)O[C@H]1C(C)=C2[C@H]([C@@H]1OC(=O)CCCCCCC)[C@@](C)(OC(C)=O)C[C@H](OC(=O)CCC)[C@@]1(O)[C@H]2OC(=O)[C@@]1(C)O [THAPSIGARGIN]	28.5 to 51	-2.3 to 2.9	89 to 107	90.4 to 109	92.9 to 105	-1.7 to 0.1	37.6 to 75.1	67.6 to 103	-2.7 to 10.5	-5 to 0.6	-4.1 to 1.4
CCCCCCCC(=O)O[C@H]1[C@H]2C(=C(C)[C@@H]1OC(=O)c1cccs1)[C@@H]1OC(=O)[C@@](C)(O)[C@@]1(O)[C@@H](OC(=O)CCC)C[C@]2(C)OC(C)=O	71.5 to 117	-5.9 to 0.6	92.9 to 102	68.8 to 103	79.6 to 105	–	-7.5 to 25.7	52.4 to 84.4	–	–	–
C/C=C(/C)C(=O)O[C@@H]1C[C@H]2C(=C1C)[C@@H]1OC(=O)[C@@](C)(O)[C@@]1(O)[C@@H](OC(=O)C=C(C)C)C[C@]2(C)OC(C)=O	204 to 268	-2 to 1.7	92 to 102	65.5 to 94.1	87.1 to 102	-3.3 to 2.6	-1.7 to 10.7	12.1 to 55.6	-4.7 to 4.6	-3 to 3.3	-3.4 to 4.1

Further lines, with some results ahead:

IC50 [4] [nM]	Compound	inhibition (HeLa [1]) [%]	inhibition (HeLa [2]) [%]	inhibition (HeLa [3]) [%]	inhibition (HeLa [5]) [%]	inhibition (HeLa [6]) [%]	inhibition (HeLa [7]) [%]	inhibition (HeLa [8]) [%]	inhibition (HeLa [9]) [%]	inhibition (HeLa [10]) [%]	inhibition (HeLa [11]) [%]
310 to 576	CCCCCCCC(=O)O[C@H]1[C@H]2C(=C(C)[C@@H]1OC(=O)CC(C)C)[C@@H]1OC(=O)[C@@](C)(O)[C@@]1(O)[C@@H](OC(=O)CCC)C[C@]2(C)OC(C)=O	-8 to 21.4	89.7 to 96.6	40.2 to 84.1	72.4 to 91.7	–	–	–	–	–	–
30 to 119	CCCCCCCC(=O)O[C@H]1[C@H]2C(=C(C)[C@@H]1OC(=O)c1sccc1C)[C@@H]1OC(=O)[C@@](C)(O)[C@@]1(O)[C@@H](OC(=O)CCC)C[C@]2(C)OC(C)=O	-2.2 to 3.1	92 to 101	83.7 to 102	86.7 to 101	-2.6 to 0.5	-6.6 to 60.1	57 to 99.4	-6.6 to 10	-4.2 to 0.8	-7.7 to 1.6
220 to 298	C/C=C(/C)C(=O)O[C@H]1C(C)=C2[C@H]([C@@H]1OC(=O)CCCCCCC)[C@@](C)(OC(C)=O)C[C@H](OC(=O)[C@@H](C)CC)[C@@]1(O)[C@H]2OC(=O)[C@@]1(C)O	-2.2 to 2.4	89.4 to 110	88.4 to 101	91.1 to 109	-4.2 to 2.5	2.9 to 27.6	6.2 to 40.9	-1.3 to 3.8	-3.2 to 2.2	-1.6 to 2.8
